Measurements reported in the array DNA melting data of Ke et al. (doi:10.1101/2024.01.08.574731).

What was measured:
[1] = melting temperature; fluorescence melt of hairpins on a sequencing array, two-state fit, raised by 9.35 °C to match UV melts; conditions: sodium 0.088 M
In short: (§1)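 To match UV melts, fitted temperatures were raised by 9.35 °C. These fits were bootstrapped two-state models that gave melting temperature and folding enthalpy, combined by inverse variance over four replicates. The input was normalised Cy3 fluorescence of library hairpins with annealed Cy3 and quencher oligos on a sequenced MiSeq flow cell, imaged in 50 mM Na-HEPES pH 8.0, 25 mM NaCl in 2.5 °C steps up to 60 °C.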

[2] = folding enthalpy; higher = less favourable; fluorescence melt of hairpins on a sequencing array, two-state fit; conditions: sodium 0.088 M
In short: as §1

Sequence: GCTAGGCGAAAGCCTCGC ((.((((....)))).))
- Tm [1]: 58.9 °C
- folding enthalpy [2]: -17.8 kcal/mol

Sequence: GCTAGGCGAAAGCGAAGC (((..((....))..)))
- Tm [1]: 35.3 °C
- folding enthalpy [2]: -15.8 kcal/mol

Sequence: GCTAGGCGAAAGCGTCGC ((.(.((....)).).))
- Tm [1]: 40.3 °C
- folding enthalpy [2]: -14.3 kcal/mol

Sequence: GCTAGGCGAAAGCTTGGC ((.(.((....)).).))
- Tm [1]: 45.2 °C
- folding enthalpy [2]: -20.6 kcal/mol

Sequence: GCTAGGCGAAAGCTTTGC ((.(.((....)).).))
- Tm [1]: 42.3 °C
- folding enthalpy [2]: -17.6 kcal/mol

Sequence: GCTAGGGGAAACCCTGGC ((.((((....)))).))
- Tm [1]: 53.4 °C
- folding enthalpy [2]: -36.9 kcal/mol

Sequence: GCTAGGGGAAACCTTAGC ((((.((....)).))))
- Tm [1]: 44.5 °C
- folding enthalpy [2]: -33.7 kcal/mol

Sequence: GCTAGGGGAAACTCTGGC ((.((.(....).)).))
- Tm [1]: 32.9 °C
- folding enthalpy [2]: -23.9 kcal/mol

Sequence: GCTAGGTCGAAAGACAGC (((..(((....))))))
- Tm [1]: 39.6 °C
- folding enthalpy [2]: -18.1 kcal/mol

Sequence: GCTAGTCGAAAGACCAGC (((.(((....))).)))
- Tm [1]: 47.3 °C
- folding enthalpy [2]: -26.6 kcal/mol

Sequence: GCTAGTGCGAAAGCAAGC (((..(((....))))))
- Tm [1]: 39 °C
- folding enthalpy [2]: -12.3 kcal/mol

Sequence: GCTAGTGGAAACATTAGC ((((.((....)).))))
- Tm [1]: 42.7 °C
- folding enthalpy [2]: -28.3 kcal/mol

Sequence: GCTATACCGAAAGGTAGC (((..(((....))))))
- Tm [1]: 40 °C
- folding enthalpy [2]: -17 kcal/mol

Sequence: GCTATACGAAAGTAAGC (((.(((....))))))
- Tm [1]: 40.6 °C
- folding enthalpy [2]: -22.3 kcal/mol

Sequence: GCTATAGCGAAAGCTAGC (((..(((....))))))
- Tm [1]: 44.6 °C
- folding enthalpy [2]: -18 kcal/mol

Sequence: GCTATAGGAAACTATGGC ((.((((....)))).))
- Tm [1]: 41.7 °C
- folding enthalpy [2]: -28.6 kcal/mol

Sequence: GCTATCACGAAAGTGAGC (((..(((....))))))
- Tm [1]: 36.1 °C
- folding enthalpy [2]: -14.1 kcal/mol

Sequence: GCTATCCGAAAGGAAAGC (((.(((....))).)))
- Tm [1]: 49 °C
- folding enthalpy [2]: -31.4 kcal/mol

Sequence: GCTATCGAAAGATAGAGC ((((((....)))..)))
- Tm [1]: 42.7 °C
- folding enthalpy [2]: -23.4 kcal/mol

Sequence: GCTATCGAAAGATCAAGC ((((((....)))..)))
- Tm [1]: 30.8 °C
- folding enthalpy [2]: -18.3 kcal/mol

Sequence: GCTATCGAAAGATGGAGC ((((((....)))..)))
- Tm [1]: 33.6 °C
- folding enthalpy [2]: -15.9 kcal/mol

Sequence: GCTATCGAAAGATTCAGC ((((((....)))..)))
- Tm [1]: 29.6 °C
- folding enthalpy [2]: -11.6 kcal/mol

Sequence: GCTATGCCGAAAGGCAGC (((..(((....))))))
- Tm [1]: 40.2 °C
- folding enthalpy [2]: -12.1 kcal/mol

Sequence: GCTATGCGAAAGCAAAGC (((.(((....))).)))
- Tm [1]: 51.6 °C
- folding enthalpy [2]: -36 kcal/mol

Sequence: GCTATGCGAAAGCACAGC (((.(((....))).)))
- Tm [1]: 48.7 °C
- folding enthalpy [2]: -39.7 kcal/mol

Sequence: GCTATGCGAAAGCATCGC ((.((((....)))).))
- Tm [1]: 55.3 °C
- folding enthalpy [2]: -22.5 kcal/mol

Sequence: GCTATGCGAAAGCCTTGC ((.(.((....)).).))
- Tm [1]: 30 °C
- folding enthalpy [2]: -12.7 kcal/mol

Sequence: GCTATGCGAAAGCGCAGC (((..((....))..)))
- Tm [1]: 36.8 °C
- folding enthalpy [2]: -18 kcal/mol

Sequence: GCTATGGCGAAAGCCAGC (((..(((....))))))
- Tm [1]: 42.6 °C
- folding enthalpy [2]: -11.2 kcal/mol

Sequence: GCTATGGGAAACCATAAC (.(((((....))))).)
- Tm [1]: 28.7 °C
- folding enthalpy [2]: -12.8 kcal/mol

Sequence: GCTATGGGAAACCGTAGC ((((.((....)).))))
- Tm [1]: 51.9 °C
- folding enthalpy [2]: -44.1 kcal/mol

Sequence: GCTATGGGAAACTGTAGC ((((..(....)..))))
- Tm [1]: 36 °C
- folding enthalpy [2]: -25.2 kcal/mol

Sequence: GCTATTGAAAAATAGC ((((((....))))))
- Tm [1]: 49.5 °C
- folding enthalpy [2]: -31.2 kcal/mol

Sequence: GCTATTGCGAAAGCAAGC (((..(((....))))))
- Tm [1]: 42.2 °C
- folding enthalpy [2]: -10.2 kcal/mol

Sequence: GCTCAACCGAAAGGTAGC (((..(((....))))))
- Tm [1]: 39.4 °C
- folding enthalpy [2]: -18.4 kcal/mol

Sequence: GCTCAACGAAAGTTCAGC (((.(((....))).)))
- Tm [1]: 37.6 °C
- folding enthalpy [2]: -23.6 kcal/mol

Sequence: GCTCAAGGAAACTTGAGC (((((((....)))))))
- Tm [1]: 64.4 °C
- folding enthalpy [2]: -46.3 kcal/mol

Sequence: GCTCAAGGAAACTTGGGC ((.((((....)))).))
- Tm [1]: 50 °C
- folding enthalpy [2]: -37.4 kcal/mol

Sequence: GCTCACCGAAAGGTCAGC (((.(((....))).)))
- Tm [1]: 44.2 °C
- folding enthalpy [2]: -26.3 kcal/mol

Sequence: GCTCACCGAAAGGTTAGC (((.(((....))).)))
- Tm [1]: 49.9 °C
- folding enthalpy [2]: -31 kcal/mol

Sequence: GCTCACGAAAGTGAGAGC ((((((....)))..)))
- Tm [1]: 59 °C
- folding enthalpy [2]: -13.7 kcal/mol

Sequence: GCTCACGAAAGTGCAAGC ((((((....)))..)))
- Tm [1]: 39.4 °C
- folding enthalpy [2]: -17.4 kcal/mol

Sequence: GCTCACGAAAGTGCCAGC ((((((....)))..)))
- Tm [1]: 33.5 °C
- folding enthalpy [2]: -13.1 kcal/mol

Sequence: GCTCACGAAAGTGCGAGC ((((((....)))..)))
- Tm [1]: 38.7 °C
- folding enthalpy [2]: -19.8 kcal/mol

Sequence: GCTCACGAAAGTGGAGC ((((((....))).)))
- Tm [1]: 59 °C
- folding enthalpy [2]: -27.5 kcal/mol

Sequence: GCTCACGGAAACACGAGC ((((..(....)..))))
- Tm [1]: 34 °C
- folding enthalpy [2]: -25.8 kcal/mol

Sequence: GCTCACGGAAACGTAAGC (((.(((....))).)))
- Tm [1]: 41.8 °C
- folding enthalpy [2]: -27.3 kcal/mol

Sequence: GCTCAGCGAAAGCACAGC (((..((....))..)))
- Tm [1]: 39.7 °C
- folding enthalpy [2]: -14.9 kcal/mol

Sequence: GCTCAGCGAAAGCAGTGC ((.(.((....)).).))
- Tm [1]: 44.4 °C
- folding enthalpy [2]: -13.2 kcal/mol

Sequence: GCTCAGCGAAAGCCGCGC ((.(.((....)).).))
- Tm [1]: 42 °C
- folding enthalpy [2]: -17.8 kcal/mol

Sequence: GCTCAGCGAAAGCCGGGC ((.(.((....)).).))
- Tm [1]: 45.4 °C
- folding enthalpy [2]: -17.1 kcal/mol

Sequence: GCTCAGCGAAAGCTAGC (((.(((....))))))
- Tm [1]: 49.4 °C
- folding enthalpy [2]: -20 kcal/mol

Sequence: GCTCAGCGAAAGCTCAGC (((.(((....))).)))
- Tm [1]: 44.7 °C
- folding enthalpy [2]: -15 kcal/mol

Sequence: GCTCAGCGAAAGCTCCGC ((..(((....)))..))
- Tm [1]: 22.4 °C
- folding enthalpy [2]: -8.07 kcal/mol

Sequence: GCTCAGCGAAAGCTGTGC ((.((((....)))).))
- Tm [1]: 64.2 °C
- folding enthalpy [2]: -21.5 kcal/mol

Sequence: GCTCATCGAAAGATTAGC (((.(((....))).)))
- Tm [1]: 42.8 °C
- folding enthalpy [2]: -34.5 kcal/mol

Sequence: GCTCCACCGAAAGGTAGC (((..(((....))))))
- Tm [1]: 33.9 °C
- folding enthalpy [2]: -17.2 kcal/mol

Sequence: GCTCCACGAAAGTGTAGC (((.(((....))).)))
- Tm [1]: 49.2 °C
- folding enthalpy [2]: -28.9 kcal/mol

Sequence: GCTCCAGGAAACCGGAGC (((((.(....).)))))
- Tm [1]: 54.3 °C
- folding enthalpy [2]: -40.5 kcal/mol

Sequence: GCTCCAGGAAACTGAAGC (((.(((....))).)))
- Tm [1]: 38.6 °C
- folding enthalpy [2]: -32.5 kcal/mol

Sequence: GCTCCCCCGAAAGGGAGC (((..(((....))))))
- Tm [1]: 66.1 °C
- folding enthalpy [2]: -29.4 kcal/mol

Sequence: GCTCCCGAAAGGGAGAGC ((((((....)))..)))
- Tm [1]: 65.8 °C
- folding enthalpy [2]: -11.8 kcal/mol

Sequence: GCTCCCGAAAGGGCAAGC ((((((....)))..)))
- Tm [1]: 42.2 °C
- folding enthalpy [2]: -15.9 kcal/mol

Sequence: GCTCCCGAAAGGGTGAGC ((((((....)))..)))
- Tm [1]: 48.8 °C
- folding enthalpy [2]: -16.7 kcal/mol

Sequence: GCTCCCGGAAACAGGAGC (((((.(....).)))))
- Tm [1]: 49.5 °C
- folding enthalpy [2]: -34.3 kcal/mol

Sequence: GCTCCCGGAAACGGGGGC ((.((((....)))).))
- Tm [1]: 68.5 °C
- folding enthalpy [2]: -26.7 kcal/mol

Sequence: GCTCCGCCGAAAGGCAGC (((..(((....))))))
- Tm [1]: 35.1 °C
- folding enthalpy [2]: -9.89 kcal/mol

Sequence: GCTCCGCGAAAGCAGCGC ((.(.((....)).).))
- Tm [1]: 43.7 °C
- folding enthalpy [2]: -17.1 kcal/mol
